Test results from PMC6361726 (Bioorganic & medicinal chemistry, 2018).
pIC50: −log10 of the molar value.

Assays:
p38 MAP kinase = details: read-out: inhibition of p38 MAP kinase; quantity type not given; cited from earlier work
HK853 [1] = assay: ATP[γ-33P] enzymatic activity inhibition assay; type: biochemical, Thermotoga maritima; details: at non-aggregating concentrations
Procedure, shortened: (§1)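 Secondary assay run in a coupled competition-aggregation format on two histidine kinases: HK853 from Thermotoga maritima and VicK from Streptococcus pneumoniae. Enzymatic activity is followed using ATP[γ-33P], and the degree of inhibition by the test compound is measured.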

VicK = VicK (Streptococcus pneumoniae, UniProt Q8DPL8); assay: ATP[γ-33P] enzymatic activity inhibition assay; type: biochemical; details: at non-aggregating concentrations
Procedure, shortened: as §1

HK853 [2] = assay: Fluorescence polarization; type: binding, Thermotoga maritima
S. aureus = assay: Biofilm formation, crystal violet staining assay; type: cell-based, Staphylococcus aureus; details: compared to a DMSO control, one replicate
Pseudomonas aeruginosa = assay: Cell viability by optical density and resazurin indicator dye; type: cell-based; details: compared to a DMSO control, one replicate
P. aeruginosa = assay: Biofilm formation, crystal violet staining assay; type: cell-based, Pseudomonas aeruginosa; details: compared to a DMSO control, one replicate
[3] = test system: Methicillin-sensitive Staphylococcus aureus; assay: Cell viability by optical density and resazurin indicator dye; type: cell-based; details: compared to a DMSO control, one replicate
protein kinase D = details: cited from earlier work

Chain of VicK (Q8DPL8 whole entry): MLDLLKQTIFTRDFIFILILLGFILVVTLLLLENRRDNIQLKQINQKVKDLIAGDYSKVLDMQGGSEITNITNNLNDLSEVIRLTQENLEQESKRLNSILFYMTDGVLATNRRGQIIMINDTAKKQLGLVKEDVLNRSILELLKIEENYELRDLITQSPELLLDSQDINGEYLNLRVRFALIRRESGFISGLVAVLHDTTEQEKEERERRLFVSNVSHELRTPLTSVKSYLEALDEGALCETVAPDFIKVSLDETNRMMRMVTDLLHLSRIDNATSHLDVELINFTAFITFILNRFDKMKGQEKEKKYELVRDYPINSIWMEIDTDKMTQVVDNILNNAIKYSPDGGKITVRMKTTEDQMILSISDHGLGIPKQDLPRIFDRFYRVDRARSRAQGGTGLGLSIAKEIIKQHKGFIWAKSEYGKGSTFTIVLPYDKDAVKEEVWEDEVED

| Compound | pIC50 (p38 MAP kinase) | inhibition of HK activity (HK853 [1]) | inhibition of VicK activity (VicK) | displacement of ADP-BODIPY from the HK ATP-binding domain (HK853 [2]) | effect on biofilm production (S. aureus) | effect on cell viability (Pseudomonas aeruginosa) | effect on biofilm production (P. aeruginosa) | effect on cell viability [3] | inhibition of protein kinase D (protein kinase D) | activity in the HTS (FP screen) for HK inhibition (HK853 [2]; related library compounds that were not leads) |
| --- | --- | --- | --- | --- | --- | --- | --- | --- | --- | --- |
| Fc1ccc(-c2c(-c3ccncc3)[nH]c3nccnc23)cc1 [compound 32] | 7.28 | inhibit | inhibit | displace ADP-BODIPY | little effect | did not cause a significant decrease in cell viability | little effect | did not cause a significant decrease in cell viability | potent inhibitor | – |
| Fc1ccc(-c2c(-c3ccncc3)[nH]c3cccnc23)cc1 [RO1153853–000] | – | – | – | – | – | – | – | – | – | inactive |
